In one data set the test system is HepG2. The experiment in a line: Cytotoxicity against human HepG2 cells by MTT assay. It counts as functional, cell-based. In general terms: Formazan colour is commonly taken as a measure of viable cells.
In the next data set the test system is MDA-MB-231. Put plainly: Cytotoxicity against human MDA-MB-231 cells by MTT assay. It counts as functional, cell-based.
In the next data set the test system is A549. Put plainly: Cytotoxicity against human A549 cells by MTT assay. It counts as functional, cell-based.
In data set [1] the test system is Neutrophil. Put plainly: Antiinflammatory activity in human neutrophils assessed as inhibition of fMLP/CB-induced superoxide anion generation preincubated for 5 mins followed by cytochalasin B/fMLP addition for 3 mins by superoxide dismutase inhibitable reduction of ferricytochrome c based assay. It counts as functional, cell-based. Summed up: (§1)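 Human neutrophils stimulated with fMLF. For the superoxide read-out, cells were equilibrated in ferricytochrome c at 0.6 mg/mL. Other steps for superoxide generation and elastase release followed an earlier published protocol. Values are means ± SEM, n = 3 or 4.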

In data set [2] the test system is Neutrophil. The experiment in a line: Antiinflammatory activity in human neutrophils assessed as inhibition of fMLP/CB-induced elastase release preincubated for 5 mins followed by fMLP/CB stimulation and measured for 10 mins using MeO-Suc-Ala-Ala-Pro-Val-p-nitroanilide as substrate. In kind it is functional, cell-based. Summed up:
as §1

In a further data set the test system is dengue virus type 2. The experiment in a line: Antiviral activity against DENV2 infected in human HuH7 cells. In kind it is functional, organism-based. Particulars: Huh-7; call rule not given here.
Data set [3] can be described thus: Selectivity index, ratio of CC50 for human HuH7 cells to EC50 for DENV2 infected in human HuH7 cells. It counts as toxicity, cell-based. Particulars: read-out: Ratio CC50/EC50.
[4] abbreviates: Homo sapiens, MDA-MB-231, read-out: IC50.

Results on 31 molecules are retold here after ChEMBL document CHEMBL4145645, “Bioactive Phenolic Components from the Twigs of Atalantia buxifolia” (J Nat Prod, 2018).

For the molecule `COC(=O)/C(C)=C/COc1ccc(C(=O)OC)cc1`, the concentration for half-maximal inhibition (IC50) with HepG2, with MDA-MB-231 (setting [4]) and in the data set with A549 was over 20 µg/mL throughout.
For the molecule `CC1(C)CC[C@]2(C)CC[C@H]3[C@]4(C)CC[C@H]5C(C)(C)C(=O)CC[C@]5(C)[C@H]4CC[C@@]3(C)[C@@H]2C1`, the half-inhibitory concentration (IC50) with HepG2, in the data set with MDA-MB-231 (setting [4]) and in the data set on A549 was over 20 µg/mL each time.
Regarding `CO/N=C/C(=O)c1ccc(OC/C=C(\C)C(=O)OC)cc1`, the IC50 in the data set with HepG2, with MDA-MB-231 (setting [4]) and with A549 was over 20 µg/mL each time.
As to `CC1(C)C=Cc2c(ccc3ccc(=O)oc23)O1` [SESALIN], the IC50 is over 20 µg/mL with HepG2; over 20 µg/mL in the data set on MDA-MB-231 (setting [4]); over 20 µg/mL in the data set with A549; 4.7 µM with Neutrophil [1]; over 10 µM with Neutrophil [2].
Turning to `CC(C)=CCc1c2c(c3c(c1O)c(=O)c1ccccc1n3C)C=CC(C)(C)O2`, the 50% inhibitory concentration (IC50) in the data set on HepG2, in the data set on MDA-MB-231 (setting [4]) and in the data set with A549 was over 20 µg/mL each time.
Turning to `CO/N=C/C(=O)c1ccc(O/C=C/[C@H](C)C(=O)OC)cc1`, the concentration for half-maximal inhibition (IC50) in the data set with HepG2, in the data set with MDA-MB-231 (setting [4]) and in the data set on A549 was over 20 µg/mL throughout.
For the molecule `CC(C)=CCOc1c2ccoc2cc2oc(=O)ccc12` [ISOIMPERATORIN], the half-maximal inhibitory concentration (IC50) was over 20 µg/mL in the data set with HepG2; over 20 µg/mL in the data set on MDA-MB-231 (setting [4]); over 20 µg/mL in the data set on A549; 2.6 µM in the data set on Neutrophil [1]; over 10 µM in the data set on Neutrophil [2].
`CC1(C)C=Cc2c(cc(O)c3c(=O)c4cccc(O)c4[nH]c23)O1` [ATOLAPHYLLIDINE]: the IC50 with HepG2 was 7.3 µM; with MDA-MB-231 (mda-mb-231), “Not Active”; in the data set on A549, 7.8 µM.
Consider `COc1cc2c(c3[nH]c4ccccc4c(=O)c13)C=CC(C)(C)O2`, for which the IC50 with HepG2, in the data set on MDA-MB-231 (setting [4]) and in the data set with A549 was over 20 µg/mL throughout.
As to `CC(C)=CCc1c2c(c3[nH]c4ccccc4c(=O)c3c1O)C=CC(C)(C)O2` [SEVERIFOLINE], the IC50 in the data set with HepG2, in the data set on MDA-MB-231 (setting [4]) and in the data set with A549 was over 20 µg/mL in each case.
For `CO/N=C/C(=O)c1ccc(O)cc1`, the concentration for half-maximal inhibition (IC50) is over 20 µg/mL in the data set with HepG2; over 20 µg/mL in the data set on MDA-MB-231 (setting [4]); over 20 µg/mL in the data set on A549; 4.8 µM with Neutrophil [1]; over 10 µM in the data set with Neutrophil [2].
With `C=C(C)C(O)CC/C(C)=C/COc1ccc2ccc(=O)oc2c1` (configuration not stated), the IC50 with HepG2, in the data set with MDA-MB-231 (setting [4]) and with A549 was over 20 µg/mL throughout.
As for `CC(C)=CCOc1c2occc2cc2ccc(=O)oc12` [PENTOSALEN], the half-inhibitory concentration (IC50) with HepG2 was over 20 µg/mL; in the data set on MDA-MB-231 (setting [4]) it was over 20 µg/mL; with A549, over 20 µg/mL; in the data set on Neutrophil [1], 0.2 µM; in the data set on Neutrophil [2] it was over 10 µM.
Turning to `COc1c2ccoc2cc2oc(=O)ccc12` [BERGAPTEN], the IC50 in the data set with HepG2, with MDA-MB-231 (setting [4]) and in the data set with A549 was over 20 µg/mL each time.
`C=CC(C)(C)c1cc2ccc(O)cc2oc1=O`: the IC50 with HepG2, in the data set on MDA-MB-231 (setting [4]) and in the data set on A549 was over 20 µg/mL each time.
With `COc1cccc2c1C(=O)c1c(O)c3c(c(O)c1C2=O)C[C@@](O)(C(=O)CO)C[C@@H]3O[C@H]1C[C@H](N)[C@H](O)[C@H](C)O1` [DOXORUBICIN], the IC50 with A549 was found to be 0.6 µM.
Regarding `CC(C)=CCc1c2c(c3[nH]c4c(O)cccc4c(=O)c3c1O)C=CC(C)(C)O2` [ATALAPHYLLININE], the IC50 is 6.5 µM in the data set on HepG2, “Not Active” with MDA-MB-231 (mda-mb-231) and 7.8 µM with A549.
As for `COC(=O)c1ccc(O)cc1` [METHYLPARABEN], the IC50 in the data set with HepG2, in the data set with MDA-MB-231 (setting [4]) and in the data set on A549 was over 20 µg/mL in each case.
For `CC(C)=CCc1c(O)c(CC=C(C)C)c2c(c1O)c(=O)c1cccc(O)c1n2C`, the concentration for half-maximal inhibition (IC50) in the data set with HepG2, in the data set on MDA-MB-231 (setting [4]) and with A549 was over 20 µg/mL each time.
As for `CC(C)=CCOc1ccc(C(=O)/C=N/O)cc1`, the half-inhibitory concentration (IC50) in the data set with HepG2, in the data set with MDA-MB-231 (setting [4]) and with A549 was over 20 µg/mL each time.
Take `C/C(=C\COc1ccc2ccc(=O)oc2c1)C/C=C/C(C)(C)O`: the 50% inhibitory concentration (IC50) in the data set on HepG2, in the data set on MDA-MB-231 (setting [4]) and in the data set on A549 was over 20 µg/mL each time.
`COC(=O)c1cccc(O)c1OC` [METHYL 3-HYDROXY-2-METHOXYBENZOATE]: the 50% inhibitory concentration (IC50) in the data set with HepG2, in the data set on MDA-MB-231 (setting [4]) and in the data set with A549 was over 20 µg/mL throughout.
`COC(=O)/C=C/c1ccc(O)c(OC)c1`: the concentration for half-maximal inhibition (IC50) in the data set with HepG2, in the data set on MDA-MB-231 (setting [4]) and in the data set on A549 was over 20 µg/mL in each case.
With `C/C(=C\COc1ccc2ccc(=O)oc2c1)C/C=C/C(C)(C)OO`, the half-maximal inhibitory concentration (IC50) with HepG2, in the data set with MDA-MB-231 (setting [4]) and with A549 was over 20 µg/mL throughout.
For `O=c1cc(N2CCOCC2)oc2c(-c3ccccc3)cccc12` [LY-294002], the IC50 in the data set with Neutrophil [1] was 2.1 µM; with Neutrophil [2], 5.1 µM.
For the molecule `CC1(C)C=Cc2c(cc(O)c3c(=O)cc(-c4ccc(O)cc4)oc23)O1` [ATALANTOFLAVONE], the 50% inhibitory concentration (IC50) with HepG2, in the data set with MDA-MB-231 (setting [4]) and in the data set with A549 was over 20 µg/mL in each case.
Take `COC1=CC(=O)c2cc(C)ccc2C1=O`: the IC50 with HepG2, with MDA-MB-231 (setting [4]) and with A549 was over 20 µg/mL each time.
`COc1cccc2c(=O)c3c(O)cc4c(c3n(C)c12)C=CC(C)(C)O4`: the IC50 with HepG2, in the data set with MDA-MB-231 (setting [4]) and in the data set with A549 was over 20 µg/mL in each case.
Take `C=C(C)C(CC/C(C)=C/COc1ccc2ccc(=O)oc2c1)OO` (configuration not stated): the IC50 with HepG2, in the data set on MDA-MB-231 (setting [4]) and in the data set on A549 was over 20 µg/mL each time.
Turning to `CC(C)=CCc1c2c(c3c(c1O)c(=O)c1cccc(O)c1n3C)C=CC(C)(C)O2`, the IC50 was over 20 µg/mL with HepG2; over 20 µg/mL with MDA-MB-231 (setting [4]); over 20 µg/mL in the data set with A549; over 10 µM in the data set with Neutrophil [1]; 3.7 µM in the data set on Neutrophil [2]. This molecule also registered a concentration giving a half-maximal response (EC50) in the data set on dengue virus type 2 of 5.3 µM. The selectivity ratio in data set [3] is 6.3.
`COc1cc(O)c2c(=O)c3cccc(O)c3n(C)c2c1CC=C(C)C` [GLYCOCITRINE I]: the IC50 with HepG2, in the data set with MDA-MB-231 (setting [4]) and in the data set with A549 was over 20 µg/mL throughout.

By IC50 is commonly meant the concentration that gives 50% inhibition. What is called EC50 is the concentration that produces a half-maximal response. A low value points to a more potent agent.
